Measured values reported in ChEMBL document CHEMBL4433213, “Investigation on 2',3'-O-Substituted ATP Derivatives and Analogs as Novel P2X3 Receptor Antagonists” (ACS Med Chem Lett, 2019).
pIC50: −log10 of the molar value.

Columns and labels:
[1] = target: T1, P2X purinoceptor 4 (Homo sapiens) (UniProt Q99571); test: Antagonist activity at human P2X4R transfected in human 1321N1 cells assessed as inhibition of ATP-induced calcium influx relative to control; assay type: cell-based; conditions: concentration not given here
T1 sequence (whole entry): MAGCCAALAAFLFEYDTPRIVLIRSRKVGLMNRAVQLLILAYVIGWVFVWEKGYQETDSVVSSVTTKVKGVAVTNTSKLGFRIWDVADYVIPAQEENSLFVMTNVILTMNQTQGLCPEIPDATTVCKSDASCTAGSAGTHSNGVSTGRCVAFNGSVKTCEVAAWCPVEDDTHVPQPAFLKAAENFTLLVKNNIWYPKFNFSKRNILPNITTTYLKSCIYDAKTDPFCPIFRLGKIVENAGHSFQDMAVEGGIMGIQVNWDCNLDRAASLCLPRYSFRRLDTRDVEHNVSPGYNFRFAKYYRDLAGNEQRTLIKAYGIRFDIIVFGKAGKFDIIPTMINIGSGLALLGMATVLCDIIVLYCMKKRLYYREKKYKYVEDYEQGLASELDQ
Procedure, shortened: (§1)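 1321N1 astrocytoma cells stably expressing human P2X1, P2X2, P2X3 or P2X4 receptor. Calcium influx was induced by ATP at the EC80 for each subtype. Results are given as IC50 (μM) or % inhibition at the indicated concentration.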

P2X purinoceptor 1 = target: T2, P2X purinoceptor 1 (Homo sapiens, UniProt P51575); test: Antagonist activity at human P2X1R transfected in human 1321N1 cells assessed as inhibition of ATP-induced calcium influx; assay type: cell-based; procedure, shortened: as §1
T2 sequence (P51575 whole entry): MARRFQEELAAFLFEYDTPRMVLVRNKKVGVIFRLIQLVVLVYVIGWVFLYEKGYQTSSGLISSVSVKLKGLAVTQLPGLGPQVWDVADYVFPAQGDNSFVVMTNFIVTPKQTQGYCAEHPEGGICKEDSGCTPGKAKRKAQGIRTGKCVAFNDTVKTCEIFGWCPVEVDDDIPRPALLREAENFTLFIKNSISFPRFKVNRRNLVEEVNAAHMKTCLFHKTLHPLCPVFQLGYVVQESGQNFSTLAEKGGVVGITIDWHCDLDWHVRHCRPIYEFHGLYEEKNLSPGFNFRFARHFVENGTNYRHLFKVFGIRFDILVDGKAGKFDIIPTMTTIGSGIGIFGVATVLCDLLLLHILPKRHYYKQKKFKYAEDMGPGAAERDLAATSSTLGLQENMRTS

[2] = target: T3, P2X purinoceptor 2 (Homo sapiens) (UniProt Q9UBL9); test: Antagonist activity at human P2X2R transfected in human 1321N1 cells assessed as inhibition of ATP-induced calcium influx relative to control; assay type: cell-based; conditions: concentration not given here; procedure, shortened: as §1
T3 sequence (whole entry): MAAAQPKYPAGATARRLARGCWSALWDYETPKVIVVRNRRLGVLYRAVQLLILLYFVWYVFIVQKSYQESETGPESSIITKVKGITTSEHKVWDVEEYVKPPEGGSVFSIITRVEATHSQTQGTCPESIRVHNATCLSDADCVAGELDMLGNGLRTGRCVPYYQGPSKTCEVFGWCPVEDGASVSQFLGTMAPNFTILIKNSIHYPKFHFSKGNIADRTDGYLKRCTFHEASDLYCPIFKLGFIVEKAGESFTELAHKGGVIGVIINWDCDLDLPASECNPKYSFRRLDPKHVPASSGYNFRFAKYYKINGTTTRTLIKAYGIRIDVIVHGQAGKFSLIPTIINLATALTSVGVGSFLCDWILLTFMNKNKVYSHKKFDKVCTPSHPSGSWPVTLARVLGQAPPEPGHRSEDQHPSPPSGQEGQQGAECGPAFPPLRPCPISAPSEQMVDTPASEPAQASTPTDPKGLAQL

[3] = target: T4, P2X purinoceptor 1 (Homo sapiens) (UniProt P51575); test: Antagonist activity at human P2X1R transfected in human 1321N1 cells assessed as inhibition of ATP-induced calcium influx relative to control; assay type: cell-based; conditions: concentration not given here; procedure, shortened: as §1
T4 sequence (whole entry): T2 sequence (P51575 whole entry)

P2X purinoceptor 3 [4] = target: T5, P2X purinoceptor 3 (Homo sapiens, UniProt P56373); test: Antagonist activity at human P2X3R transfected in human 1321N1 cells assessed as inhibition of ATP-induced calcium influx; assay type: cell-based; procedure, shortened: as §1
T5 sequence (P56373 whole entry): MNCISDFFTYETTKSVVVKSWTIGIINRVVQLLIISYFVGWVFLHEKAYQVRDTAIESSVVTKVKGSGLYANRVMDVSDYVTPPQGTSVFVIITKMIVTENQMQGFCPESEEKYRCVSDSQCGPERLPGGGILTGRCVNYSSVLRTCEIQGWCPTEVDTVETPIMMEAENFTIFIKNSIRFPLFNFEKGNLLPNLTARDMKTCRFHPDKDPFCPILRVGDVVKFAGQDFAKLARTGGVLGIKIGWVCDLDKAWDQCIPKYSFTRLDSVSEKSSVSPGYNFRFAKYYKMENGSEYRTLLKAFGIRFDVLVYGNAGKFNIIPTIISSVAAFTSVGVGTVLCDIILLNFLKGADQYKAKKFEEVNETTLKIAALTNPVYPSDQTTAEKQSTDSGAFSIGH

P2X purinoceptor 4 = target: T6, P2X purinoceptor 4 (Homo sapiens, UniProt Q99571); test: Antagonist activity at human P2X4R transfected in human 1321N1 cells assessed as inhibition of ATP-induced calcium influx; assay type: cell-based; procedure, shortened: as §1
T6 sequence (Q99571 whole entry): T1 sequence (whole entry)

P2X purinoceptor 2 = target: T7, P2X purinoceptor 2 (Homo sapiens, UniProt Q9UBL9); test: Antagonist activity at human P2X2R transfected in human 1321N1 cells assessed as inhibition of ATP-induced calcium influx; assay type: cell-based; procedure, shortened: as §1
T7 sequence (Q9UBL9 whole entry): T3 sequence (whole entry)

P2X purinoceptor 7 = target: T8, P2X purinoceptor 7 (Homo sapiens, UniProt Q99572); test: Antagonist activity at human P2X7R transfected in human 1321N1 cells assessed as inhibition of Bz-ATP-induced calcium influx; assay type: cell-based
T8 sequence (Q99572 whole entry): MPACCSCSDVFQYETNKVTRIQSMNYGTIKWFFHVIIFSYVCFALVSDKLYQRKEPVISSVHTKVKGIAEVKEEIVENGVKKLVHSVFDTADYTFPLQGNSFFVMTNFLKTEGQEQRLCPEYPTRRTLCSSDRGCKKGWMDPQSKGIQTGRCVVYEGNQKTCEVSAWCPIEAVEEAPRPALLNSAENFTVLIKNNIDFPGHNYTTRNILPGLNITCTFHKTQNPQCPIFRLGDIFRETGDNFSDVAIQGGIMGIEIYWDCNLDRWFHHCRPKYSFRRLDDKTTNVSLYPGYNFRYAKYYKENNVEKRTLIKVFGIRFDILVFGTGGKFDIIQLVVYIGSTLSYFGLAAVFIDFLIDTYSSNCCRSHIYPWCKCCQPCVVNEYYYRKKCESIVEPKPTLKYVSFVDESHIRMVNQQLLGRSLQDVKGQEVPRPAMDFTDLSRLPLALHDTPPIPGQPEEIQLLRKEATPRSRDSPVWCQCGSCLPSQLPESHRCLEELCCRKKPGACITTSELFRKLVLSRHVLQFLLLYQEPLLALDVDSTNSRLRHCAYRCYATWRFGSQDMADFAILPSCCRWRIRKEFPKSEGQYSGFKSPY

[5] = target: T9, P2X purinoceptor 3 (Homo sapiens) (UniProt P56373); test: Antagonist activity at human P2X3R transfected in human 1321N1 cells assessed as inhibition of ATP-induced calcium influx relative to control; assay type: cell-based; conditions: concentration not given here; procedure, shortened: as §1
T9 sequence (whole entry): T5 sequence (P56373 whole entry)

[6] = target: T10, P2X purinoceptor 7 (Homo sapiens) (UniProt Q99572); test: Antagonist activity at human P2X7R transfected in human 1321N1 cells assessed as inhibition of Bz-ATP-induced calcium influx relative to control; assay type: cell-based; conditions: concentration not given here
T10 sequence (whole entry): T8 sequence (Q99572 whole entry)

P2X purinoceptor 3 [7] = target: T11, P2X purinoceptor 3 (Mus musculus, UniProt Q3UR32); test: Antagonist activity at P2X3R in mouse TG sensory neurons assessed as inhibition of P2X3R agonist alpha,beta-meATP-induced current at -65 mV holding potential by whole cell voltage clamp method
T11 sequence (Q3UR32 whole entry): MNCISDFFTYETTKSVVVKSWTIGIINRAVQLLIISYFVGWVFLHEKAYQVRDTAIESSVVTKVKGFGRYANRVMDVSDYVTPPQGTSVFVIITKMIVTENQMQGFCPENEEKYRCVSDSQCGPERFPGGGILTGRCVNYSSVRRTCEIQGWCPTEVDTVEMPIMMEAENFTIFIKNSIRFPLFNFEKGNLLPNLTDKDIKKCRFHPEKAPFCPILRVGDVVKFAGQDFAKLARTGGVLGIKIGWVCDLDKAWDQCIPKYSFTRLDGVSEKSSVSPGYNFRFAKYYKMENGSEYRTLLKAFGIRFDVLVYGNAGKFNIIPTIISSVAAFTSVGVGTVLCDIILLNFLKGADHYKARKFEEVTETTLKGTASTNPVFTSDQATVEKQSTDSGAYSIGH
Procedure, shortened: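 Mouse trigeminal sensory neurons were recorded by whole-cell patch clamp. Test compound (0.001–10 μM) was applied before 10 μM α,β-meATP, and inhibition of the agonist-evoked P2X3 current was measured. IC50 was taken from concentration–inhibition curves. N = 5–6 cells.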

Homo sapiens [8] = organism: Homo sapiens; test: Selectivity ratio of IC50 for human P2X4R transfected in human […] 1321N1 cells to IC50 for human transfected in human 1321N1 cells; assay type: cell-based
Homo sapiens [9] = organism: Homo sapiens; test: Selectivity ratio of IC50 for human P2X7R transfected in human […] 1321N1 cells to IC50 for human transfected in human 1321N1 cells; assay type: cell-based
Homo sapiens [10] = organism: Homo sapiens; test: Selectivity ratio of IC50 for human P2X1R transfected in human […] 1321N1 cells to IC50 for human transfected in human 1321N1 cells; assay type: cell-based

Compound	inhibition [1] [%]	pIC50 (P2X purinoceptor 1)	inhibition [2] [%]	inhibition [3] [%]	pIC50 (P2X purinoceptor 3 [4])	pIC50 (P2X purinoceptor 4)	pIC50 (P2X purinoceptor 2)	pIC50 (P2X purinoceptor 7)	inhibition [5] [%]	inhibition [6] [%]	pIC50 (P2X purinoceptor 3 [7])	Ratio IC50 (Homo sapiens [8])	Ratio IC50 (Homo sapiens [9])	Ratio IC50 (Homo sapiens [10])
Nc1ncnc2c1ncn2[C@@H]1O[C@H](COP(=O)(O)OP(=O)(O)OP(=O)(O)O)[C@H]2O[C@H](c3ccccc3)O[C@H]21		< 4.00	16	27	5.23	4.91	< 4.00	< 4.00		21	6.68			
Nc1ncnc2c1ncn2[C@@H]1O[C@H](COP(=O)(O)OP(=O)(O)OP(=O)(O)O)[C@H]2O[C@@H](c3ccccc3)O[C@H]21		≤ 5.00	18	44	6.21	4.96	< 4.00	5.07			7.09	14	18	
Nc1ncnc2c1ncn2[C@@H]1O[C@H](COP(=O)(O)OP(=O)(O)OP(=O)(O)O)[C@H]2OC3(CCCCC3)O[C@H]21		5.09	20		6.05	4.53	< 4.00	< 4.00		30	7.08			10

Now from value to compound, other results behind:

inhibition [1] [%]	pIC50 (P2X purinoceptor 1)	inhibition [2] [%]	inhibition [3] [%]	pIC50 (P2X purinoceptor 3 [4])	pIC50 (P2X purinoceptor 4)	pIC50 (P2X purinoceptor 2)	pIC50 (P2X purinoceptor 7)	inhibition [5] [%]	inhibition [6] [%]	pIC50 (P2X purinoceptor 3 [7])	Compound	Ratio IC50 (Homo sapiens [8])	Ratio IC50 (Homo sapiens [9])	Ratio IC50 (Homo sapiens [10])
35	< 5.00	30	13	≤ 4.00	< 4.52	< 5.00	< 4.52	56			CC1(C)O[C@@H]2[C@H](O1)[C@@H](COC(=O)c1cc(C(=O)O)c(C(=O)O)cc1C(=O)O)O[C@H]2n1cnc2c(N)ncnc21			
-6	< 4.00	6	21	< 4.00	< 4.00	< 4.00	< 4.52	15	-9		CC1(C)O[C@@H]2[C@H](O1)[C@@H](C(=O)N[C@@H](CCC(=O)O)C(=O)O)O[C@H]2n1cnc2c(N)ncnc21			
